Laboratory results reported in ChEMBL document CHEMBL1132570, “Synthesis of cytotoxic indenoisoquinoline topoisomerase I poisons” (1999).

Tests used:
SF-539 [1] = assay: Compound was tested for its cytotoxicity against CNS SF-539 Human cancer cell line; format: functional
In short: (§1)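 GI50 = concentration giving 50% growth inhibition, from a screen of about 55 human cancer cell lines over a 10^-8 to 10^-4 M test range. Values come from two determinations where a population standard deviation is shown, otherwise from single determinations.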

[2] = molecular target: T1, DNA topoisomerase 1 (Homo sapiens) (UniProt P11387); assay: The activity was examined against DNA topoisomerase I mediated DNA cleavage using 3'-End-labelled 161 BP plasmid DNA; 0 indicates inactive
T1 sequence (whole entry): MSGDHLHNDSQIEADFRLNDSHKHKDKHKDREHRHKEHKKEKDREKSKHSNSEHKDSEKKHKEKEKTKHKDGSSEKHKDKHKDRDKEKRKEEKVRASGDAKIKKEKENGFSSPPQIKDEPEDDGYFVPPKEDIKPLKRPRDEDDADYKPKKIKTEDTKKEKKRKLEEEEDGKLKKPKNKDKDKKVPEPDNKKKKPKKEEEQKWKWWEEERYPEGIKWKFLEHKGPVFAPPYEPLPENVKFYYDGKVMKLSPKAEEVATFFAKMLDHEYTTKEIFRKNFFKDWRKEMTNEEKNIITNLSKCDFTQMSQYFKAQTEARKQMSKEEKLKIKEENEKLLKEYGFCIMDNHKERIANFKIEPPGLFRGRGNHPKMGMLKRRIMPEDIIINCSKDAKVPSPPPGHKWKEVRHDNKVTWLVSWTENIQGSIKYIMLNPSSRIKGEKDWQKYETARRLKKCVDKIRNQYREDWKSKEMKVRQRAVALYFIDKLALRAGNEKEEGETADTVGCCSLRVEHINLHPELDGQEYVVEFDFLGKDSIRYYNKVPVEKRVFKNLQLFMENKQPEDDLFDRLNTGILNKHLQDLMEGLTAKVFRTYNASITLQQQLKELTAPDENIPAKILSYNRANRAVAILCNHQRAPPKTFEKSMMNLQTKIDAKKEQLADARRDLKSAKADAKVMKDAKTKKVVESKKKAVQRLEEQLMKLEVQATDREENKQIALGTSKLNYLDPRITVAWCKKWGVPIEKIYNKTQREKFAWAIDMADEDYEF
In short: (§2)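 A 161 bp PvuII–HindIII fragment of pBluescript SK(–) was 3'-end-labeled at the HindIII site with [α-32P]dCTP by Klenow fill-in. About 50 000 dpm per reaction was incubated with top1 and drug (0.1–300 μM) at 30 °C for 30 min, then stopped with 0.5% SDS (final). Products were run on 16% polyacrylamide/7 M urea gels at 51 °C and imaged by phosphorimager.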

DU-145 [3] = assay: Compound was tested for its cytotoxicity against prostate DU-145 Human cancer cell line; format: functional; in short: as §1
HOP-62 = assay: Cytotoxicity against lung HOP-62 human cancer cell line.; format: functional; in short: as §1
HCT-116 = assay: Cytotoxicity against colon HCT116 human cancer cell line.; format: functional; in short: as §1
MDA-MB-435 = assay: In vitro cytotoxicity against MDA-MB-435 (Human breast cancer) cell line.; format: functional; in short: as §1
OVCAR-3 = assay: Cytotoxicity against ovarian OVCAR-3 human cancer cell line.; format: functional; in short: as §1
SN12C = assay: In vitro cytotoxicity against SN12C (Human renal cancer) cell line.; format: functional; in short: as §1
UACC-62 = assay: In vitro cytotoxicity against UACC-62 (Human melanoma) cell line.; format: functional; in short: as §1
DU-145 [4] = assay: Cytotoxicity against prostate DU-145 human cancer cell line.; format: functional; in short: as §1
[5] = molecular target: T1, DNA topoisomerase 1 (Homo sapiens); assay: The activity was examined against DNA topoisomerase I mediated DNA cleavage using 3'-End-labelled 161 BP plasmid DNA. 0 indicates inactive; in short: as §2
SF-539 [6] = assay: Compound was tested for its cytotoxicity against CNS SF-539 Human cancer cell line
SF-539 [7] = assay: Compound was tested for its cytotoxicity against CNS SF-539 cell line; format: functional; details: Homo sapiens; in short: as §1
[8] = molecular target: T1, DNA topoisomerase 1 (Homo sapiens); assay: The activity was examined against DNA topoisomerase I mediated DNA cleavage using 3''-End-labelled 161 BP plasmid DNA; + indicates between 20 and 50% of the activity 0f 1 uM camptothecin; in short: as §2

Row | Top1 cleavage activity [2] | Top1 cleavage activity [5] | Compound | GI50 (SF-539 [1]) [µM] | GI50 (DU-145 [3]) [µM] | GI50 (HOP-62) [µM] | GI50 (HCT-116) [µM] | GI50 (MDA-MB-435) [µM] | GI50 (OVCAR-3) [µM] | GI50 (SN12C) [µM] | GI50 (UACC-62) [µM] | GI50 (DU-145 [4]) [µM] | GI50 (SF-539 [6]) [µM] | GI50 (SF-539 [7]) [µM] | Top1 cleavage activity [8]
1 | 0 |  | Cn1c2c(c3ccccc3c1=O)C(=O)c1cc(OCc3ccccc3)c(OCc3ccccc3)cc1-2 | > 100 | > 100 | 72 | > 100 | > 100 | > 100 | 88 | 93 |  |  |  | 
2 |  | 0 | COc1cc2c(c(OC)c1OC)C(=O)c1c-2n(C)c(=O)c2ccccc12 |  |  | 24 |  |  | > 100 | > 100 |  | > 100 | > 100 |  | 
3 |  |  | O=C1c2ccccc2-c2c1c1ccccc1c(=O)n2CCCCO |  |  | 13 | 3.2 | > 100 | 74 | 7.4 | 4.4 | > 100 |  | 4.6 | 20-50% of the activity 0f 1 uM camptothecin
